# Results from ChEMBL document CHEMBL1125068, “Structure-based, C2 symmetric inhibitors of HIV protease” (J Med Chem, 1990).
# Legend:
# [1] = biological target: T1, Human immunodeficiency virus type 1 protease (Human immunodeficiency virus 1, UniProt Q72874); test: Inhibitory activity against recombinant HIV-1 Protease
# MT4 [2] = test: In vitro inhibitory activity against HIV-1 in MT-4 cells; type: functional, cell-based; conditions: Homo sapiens
# Method in brief: (§1)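 MT4 cells (1 × 10⁴) were infected with 10 TCID₅₀ HIV-1 3B for 2 h, washed, and grown at 37 °C in inhibitor-containing medium. Viral cytopathic effect and compound toxicity were both scored on day 5 by MTT uptake. IC₅₀ and TC₅₀ came from this read-out.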
# MT4 [3] = test: In vitro inhibitory cytopathic effect against HIV-1 in MT-4 cells; type: functional; conditions: Homo sapiens, MT4, read-out: TC50; method in brief: as §1
# H9 [4] = test: In vitro inhibitory cytopathic effect against HIV-1 in H9 cells; type: functional; conditions: Homo sapiens, H9, read-out: TC50
# H9 [5] = test: In vitro inhibitory activity against HIV-1 in H9 cells; type: functional, cell-based; conditions: Homo sapiens
# Method in brief: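 H9 cells (2 × 10⁴) were infected with 100 TCID₅₀ HIV-1 3B for 2 h, washed, then cultured at 37 °C with inhibitor. Viral replication was read as p24 antigen by ELISA on days 7 and 10, and IC₅₀ was taken from the dose-response. Viability of uninfected cultures was checked by trypan blue exclusion.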
# [6] = biological target: T1, Human immunodeficiency virus type 1 protease; test: Inhibitory activity against recombinant HIV-1 protease.
structure (smiles),measurement,setting,value
CC(=O)N[C@H](C(=O)N[C@@H](Cc1ccccc1)C(O)[C@H](Cc1ccccc1)NC(=O)[C@@H](NC(C)=O)C(C)C)C(C)C,IC50,[1],12 nM
CC(C)(C)OC(=O)N[C@@H](Cc1ccccc1)[C@H](O)[C@H](O)[C@H](Cc1ccccc1)NC(=O)OC(C)(C)C,IC50,[1],12 nM
CC(C)[C@H](NC(=O)OCc1ccccc1)C(=O)N[C@@H](Cc1ccccc1)[C@@H](O)[C@@H](O)[C@H](Cc1ccccc1)NC(=O)[C@H](NC(=O)OCc1ccccc1)C(C)C,IC50,MT4 [2],16 nM
same,CC50,MT4 [3],> 100 µM
same,CC50,H9 [4],60 µM
same,IC50,H9 [5],20 nM
same,IC50,[6],0.22 nM
CC(C)[C@H](NC(=O)OCc1ccccc1)C(=O)N[C@@H](Cc1ccccc1)[C@H](O)[C@@H](O)[C@H](Cc1ccccc1)NC(=O)[C@H](NC(=O)OCc1ccccc1)C(C)C,IC50,MT4 [2],150 nM
same,CC50,MT4 [3],> 100 µM
same,CC50,H9 [4],> 100 µM
same,IC50,H9 [5],60 nM
same,IC50,[6],0.38 nM
CC(C)[C@H](NC(=O)OCc1ccccc1)C(=O)N[C@@H](Cc1ccccc1)[C@@H](O)[C@H](Cc1ccccc1)NC(=O)[C@H](NC(=O)OCc1ccccc1)C(C)C,IC50,[1],3 nM
CC(C)[C@H](NC(=O)OCc1ccccc1)C(=O)N[C@@H](Cc1ccccc1)[C@@H](O)[C@H](O)[C@H](Cc1ccccc1)NC(=O)[C@H](NC(=O)OCc1ccccc1)C(C)C,IC50,MT4 [2],80 nM
same,CC50,MT4 [3],> 100 µM
same,IC50,[1],0.22 nM
same,CC50,H9 [4],10 µM
same,IC50,H9 [5],20 nM
CC(C)C[C@H](NC(=O)OCc1ccccc1)C(=O)N[C@@H](Cc1ccccc1)C(O)[C@H](Cc1ccccc1)NC(=O)[C@@H](CC(C)C)NC(=O)OCc1ccccc1 (some centres undefined),IC50,[1],> 100 nM
CC(=O)N[C@H](C(=O)N[C@H](C(=O)N[C@@H](Cc1ccccc1)C(O)[C@H](Cc1ccccc1)NC(=O)[C@H](NC(=O)[C@H](NC(C)=O)C(C)C)C(C)C)C(C)C)C(C)C (some centres undefined),IC50,[1],10 nM
CC[C@H](C)[C@H](NC(=O)OCc1ccccc1)C(=O)N[C@@H](Cc1ccccc1)C(O)[C@H](Cc1ccccc1)NC(=O)[C@H](NC(=O)OCc1ccccc1)[C@@H](C)CC (some centres undefined),IC50,[1],4.9 nM
CC(C)(C)OC(=O)N[C@@H](Cc1ccccc1)[C@@H](O)[C@H](O)[C@H](Cc1ccccc1)NC(=O)OC(C)(C)C,IC50,[1],40 nM
CC(C)(C)OC(=O)N[C@@H](Cc1ccccc1)[C@H](O)[C@@H](O)[C@H](Cc1ccccc1)NC(=O)OC(C)(C)C,IC50,[1],280 nM
CC(=O)N[C@@H](Cc1ccccc1)C(O)[C@H](Cc1ccccc1)NC(C)=O,IC50,[1],> 10000 nM
